Reference: ChEMBL document CHEMBL2169850, “3,6-bis(3-alkylguanidino)acridines as DNA-intercalating antitumor agents” (Eur J Med Chem, 2012)
Calls of active or inactive are those of the source. The calls are words filed in the database; no cut-off is given here.

Key:
[1] = biological target: T1, DNA topoisomerase 1 (Homo sapiens) (UniProt P11387); assay: Inhibition of human topoisomerase 1 assessed as reduction in pBR322 DNA relaxation of relaxation at 5 uM by DNA unwinding assay
T1 sequence (whole entry): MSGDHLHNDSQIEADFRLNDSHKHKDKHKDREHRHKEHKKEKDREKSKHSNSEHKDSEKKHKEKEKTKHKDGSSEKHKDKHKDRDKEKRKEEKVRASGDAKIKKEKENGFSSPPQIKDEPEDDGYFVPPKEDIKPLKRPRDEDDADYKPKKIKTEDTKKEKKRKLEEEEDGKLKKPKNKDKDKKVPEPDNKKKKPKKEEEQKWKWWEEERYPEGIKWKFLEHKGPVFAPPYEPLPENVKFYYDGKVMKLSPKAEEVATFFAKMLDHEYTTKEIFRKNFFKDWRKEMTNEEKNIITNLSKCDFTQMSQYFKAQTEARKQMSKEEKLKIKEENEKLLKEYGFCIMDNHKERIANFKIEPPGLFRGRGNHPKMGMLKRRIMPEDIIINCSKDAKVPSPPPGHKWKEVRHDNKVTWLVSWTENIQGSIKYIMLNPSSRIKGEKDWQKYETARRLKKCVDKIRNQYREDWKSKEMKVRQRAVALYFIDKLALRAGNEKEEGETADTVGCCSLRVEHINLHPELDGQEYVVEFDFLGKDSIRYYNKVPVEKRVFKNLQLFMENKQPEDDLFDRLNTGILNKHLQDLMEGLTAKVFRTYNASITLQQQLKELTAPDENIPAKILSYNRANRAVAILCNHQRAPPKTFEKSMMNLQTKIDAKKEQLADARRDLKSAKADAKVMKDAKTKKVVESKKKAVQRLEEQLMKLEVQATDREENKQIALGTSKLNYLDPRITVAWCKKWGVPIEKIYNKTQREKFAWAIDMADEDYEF

[2] = biological target: T1, DNA topoisomerase 1 (Homo sapiens); assay: Inhibition of human topoisomerase 1 assessed as reduction in pBR322 DNA relaxation of relaxation at 60 uM by DNA unwinding assay
Nucleic Acid [3] = assay: Binding affinity to Escherichia coli pUC19 DNA assessed as reduction in DNA mobility to 5 to 80 uM by EMSA; format: nucleic-acid assay
Procedure, shortened: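 Supercoiled pUC19 plasmid incubated with compound at 5, 20, 40, 60 or 80 µM. Native agarose gel electrophoresis run with no ethidium bromide in the gel; band mobility was then read.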

Nucleic Acid [4] = assay: Binding affinity to calf thymus DNA increase in DNA viscosity at 12 to 60 uM by viscosimetric titration assay; format: nucleic-acid assay; conditions: Bos taurus
Procedure, shortened: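 Relative viscosity of ctDNA (3.11 × 10^-8 M) with compound at 12–60 × 10^-6 M was measured by automated microviscometry in a 1.6 mm capillary at 25 °C, in 10 mM Tris, pH 7.4. Solution density was also measured.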

Nucleic Acid [5] = assay: Binding affinity to calf thymus DNA at 6.5 uM by CD spectroscopy; format: nucleic-acid assay; conditions: Bos taurus
Procedure, shortened: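 CD spectra were recorded in 1 mm quartz cuvettes in 0.01 M Tris, pH 7.4, with 6.52 µM compound and ctDNA. Each spectrum is the mean of three scans after buffer background subtraction.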

Nucleic Acid [6] = assay: Binding affinity to calf thymus DNA by spectrofluorimetric titration assay; format: nucleic-acid assay; conditions: Bos taurus
Procedure, shortened: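 Fluorescence titration at 25 °C in 0.01 M Tris, pH 7.4. Compound (9.58 × 10^-6 M) was titrated with ctDNA from 0 to 2.57 × 10^-4 M bp, excited at 384 nm, and emission recorded from 400 to 600 nm. K and n were obtained from McGhee–von Hippel fits of Scatchard data.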

Nucleic Acid [7] = assay: Binding affinity to calf thymus DNA assessed as melting temperature at 12.4 uM by thermal denaturation study; format: nucleic-acid assay; conditions: Bos taurus
Nucleic Acid [8] = assay: Binding affinity to calf thymus DNA assessed as hypochromacity at 12.8 uM by UV-visible absorption spectroscopy; conditions: Bos taurus
HL-60 [9] = assay: Drug uptake in human HL60 cells with normal morphology at 50 uM incubated for 18 hrs by fluorescence microscopy; format: ADME, cell-based; conditions: hl-60, 18 h
Procedure, shortened: (§1)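 HL-60 cells were treated with 50 µM compound for 18 h, washed with PBS, resuspended in HBSS and mounted as native slides. Cells were imaged by inverted fluorescence microscopy at 40×, with excitation 360/40 and emission 470/40. The fluorescence channel was merged with brightfield images.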

HL-60 [10] = assay: Drug uptake in human HL60 cells with necrotic morphology at 50 uM incubated for 18 hrs by fluorescence microscopy; format: ADME, cell-based; conditions: hl-60, 18 h; procedure, shortened: as §1
HL-60 [11] = assay: Induction of apoptosis in human HL60 cells at 5 to 25 uM incubated for 24 hrs by AnnexinV/propidium iodide staining method; format: functional, cell-based
Procedure, shortened: (§2)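 HL-60 cells (1.5 × 10^5) were treated at 5–25 µM for 24, 48 or 72 h and harvested. They were stained with Annexin V-FITC for 10 min in HEPES/CaCl2/NaCl binding buffer, washed, briefly stained with PI (1 mg/mL) and analysed by flow cytometry for apoptosis and necrosis. Mean ± SD, n ≥ 3.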

HL-60 [12] = assay: Antiproliferative activity against human HL60 cells assessed as cell number at 25 uM incubated for 72 hrs by Coulter counting method; format: functional
Procedure, shortened: (§3)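 HL-60 cells in RPMI with 10% heat-inactivated FCS, antibiotics and amphotericin, 37 °C, 5% CO2, seeded in 60 mm dishes. Compound added at 5, 15 or 25 µM for 24, 48 or 72 h. Absolute cell counts taken by Coulter counter and expressed as percentage of untreated control. Mean ± SD of at least three independent experiments; one-way ANOVA with Tukey test, p < 0.05.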

HL-60 [13] = assay: Antiproliferative activity against human HL60 cells assessed as cell number at 15 uM incubated for 72 hrs by Coulter counting method; format: functional; procedure, shortened: as §3
HL-60 [14] = assay: Antiproliferative activity against human HL60 cells assessed as cell number at 5 uM incubated for 72 hrs by Coulter counting method; format: functional; procedure, shortened: as §3
HL-60 [15] = assay: Antiproliferative activity against human HL60 cells assessed as cell number at 15 uM incubated for 48 hrs by Coulter counting method; format: functional; procedure, shortened: as §3
HL-60 [16] = assay: Antiproliferative activity against human HL60 cells assessed as cell number at 25 uM incubated for 48 hrs by Coulter counting method; format: functional; procedure, shortened: as §3
HL-60 [17] = assay: Antiproliferative activity against human HL60 cells assessed as cell number at 5 uM incubated for 48 hrs by Coulter counting method; format: functional; procedure, shortened: as §3
HL-60 [18] = assay: Antiproliferative activity against human HL60 cells assessed as cell number at 15 uM incubated for 24 hrs by Coulter counting method; format: functional; procedure, shortened: as §3
HL-60 [19] = assay: Antiproliferative activity against human HL60 cells assessed as cell number at 25 uM incubated for 24 hrs by Coulter counting method; format: functional; procedure, shortened: as §3
HL-60 [20] = assay: Antiproliferative activity against human HL60 cells assessed as cell number at 5 uM incubated for 24 hrs by Coulter counting method; format: functional; procedure, shortened: as §3
HL-60 [21] = assay: Induction of necrosis in human HL60 cells at 5 to 25 uM incubated for 72 hrs by AnnexinV/propidium iodide staining method; format: functional, cell-based
Procedure, shortened: (§4)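 HL-60 cells (1.5 × 10^5) were exposed to compound, then stained 10 min with Annexin V-FITC in HEPES/CaCl2/NaCl binding buffer. Cells were washed, briefly stained with propidium iodide and analysed by flow cytometry for apoptotic and necrotic fractions. Mean ± SD of at least three independent experiments.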

HL-60 [22] = assay: Induction of necrosis in human HL60 cells at 5 to 25 uM incubated for 24 hrs by AnnexinV/propidium iodide staining method; format: functional, cell-based; procedure, shortened: as §4
HL-60 [23] = assay: Induction of apoptosis in human HL60 cells at 5 to 25 uM incubated for 48 hrs by AnnexinV/propidium iodide staining method; format: functional, cell-based; procedure, shortened: as §2
HL-60 [24] = assay: Induction of apoptosis in human HL60 cells at 5 to 25 uM incubated for 72 hrs by AnnexinV/propidium iodide staining method; format: functional, cell-based; procedure, shortened: as §2
HL-60 [25] = assay: Induction of necrosis in human HL60 cells at 5 to 25 uM incubated for 48 hrs by AnnexinV/propidium iodide staining method; format: functional, cell-based; procedure, shortened: as §4
HL-60 [26] = assay: Induction of caspase-3 activation in human HL60 cells at 25 uM incubated for 72 hrs by FACS assay; format: functional
Procedure, shortened: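 HL-60 cells were treated for 72 h, washed in cold PBS, fixed and permeabilized for 20 min on ice. They were incubated with a FITC anti-active caspase-3 antibody for 30 min at RT and analysed by flow cytometry. Results are the percentage of positively stained cells; mean ± SD, n ≥ 3.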

HL-60 [27] = assay: Induction of caspase-3 activation in human HL60 cells at 5 to 25 uM incubated for 24 to 72 hrs by FACS assay; format: functional, cell-based
Procedure, shortened: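 HL-60 cells (RPMI with 10% heat-inactivated FCS, 37 °C, 5% CO2) were seeded in dishes and treated 24, 48 or 72 h. Cells were fixed and permeabilized 20 min on ice, then stained 30 min at RT with FITC anti-active caspase-3 antibody. Read-out was the percentage of positive cells by flow cytometry. Mean ± SD of at least three independent experiments; ANOVA with Tukey.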

Activity [1]	Topoisomerase 1 inhibition (active/inactive) [2]	Activity (Nucleic Acid [3])	Activity (Nucleic Acid [4])	Activity (Nucleic Acid [5])	K (Nucleic Acid [6]) [×10⁵ /M]	Tm (Nucleic Acid [7]) [°C]	Activity (Nucleic Acid [8]) [%]	SMILES	other results
Active	Active	Active	Active	Active	4.25	86	17	CCCCNC(=N)Nc1ccc2cc3ccc(NC(=N)NCCCC)cc3nc2c1	
Active	Active	Active	Active	Active	5.01	85	32	CCCNC(=N)Nc1ccc2cc3ccc(NC(=N)NCCC)cc3nc2c1	
Active	Active	inactive	Active	Active	2.36	88	31	CCCCCNC(=N)Nc1ccc2cc3ccc(NC(=N)NCCCCC)cc3nc2c1.Cl.Cl.O	Drug uptake (HL-60 [9]): Active; Drug uptake (HL-60 [10]): Active; Activity (HL-60 [11]): inactive; Activity (HL-60 [12]): 48.67%; Activity (HL-60 [13]): 54.4%; Activity (HL-60 [14]): 83.3%; Activity (HL-60 [15]): 77.14%; Activity (HL-60 [16]): 67.98%; Activity (HL-60 [17]): 81.9%; Activity (HL-60 [18]): 75.2%; Activity (HL-60 [19]): 78.32%; Activity (HL-60 [20]): 76.19%; Activity (HL-60 [21]): inactive; Activity (HL-60 [22]): inactive; Activity (HL-60 [23]): inactive; Activity (HL-60 [24]): inactive; Activity (HL-60 [25]): inactive; Activity (HL-60 [26]): 46.8%; Activity (HL-60 [27]): inactive
